Only some compounds are listed: those with a hit (about 3.5% of all), similar ones and a draw of the others.
MrgX1 PAM = allosterically activates human MrgX1 receptor signaling; MrgX1-HEK293, Fluo-4 calcium flux, FDSS; active compounds read high; AID 588675; 310,000 compounds, 0.63% hits; Q96LB2; B-score at 10 µM;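 active means plate-corrected calcium response at least 3 library SD above typical, normal starting fluorescence, not activating the receptor alone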;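 further: compound read alongside a low EC10 to EC30 dose of BAM8-22 agonist; peak minus trough fluorescence over baseline measured at the second addition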
Target sequence (Q96LB2 whole entry, looked up): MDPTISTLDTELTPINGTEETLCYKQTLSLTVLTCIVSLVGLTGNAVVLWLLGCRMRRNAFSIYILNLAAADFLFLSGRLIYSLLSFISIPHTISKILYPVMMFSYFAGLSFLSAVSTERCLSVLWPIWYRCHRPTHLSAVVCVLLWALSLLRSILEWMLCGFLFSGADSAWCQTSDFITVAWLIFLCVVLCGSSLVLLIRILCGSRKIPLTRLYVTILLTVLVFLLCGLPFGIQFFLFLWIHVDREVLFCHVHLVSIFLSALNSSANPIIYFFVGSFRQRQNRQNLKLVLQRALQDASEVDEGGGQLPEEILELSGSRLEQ
MrgX1 antagonist = human MrgX1 receptor antagonism, primary screen. Q96LB2. MRGX1-HEK293 calcium flux, Fluo-4, BAM8-22 antagonism; active compounds read low. B-score at 10 µM. 310,000 compounds, 1.3% hits. AID 588676;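 active means calcium-response B-score plate-corrected more than 3 library SD below zero, starting fluorescence within 5 deviations, no agonist response on first addition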;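 further: peak minus trough fluorescence over baseline after final BAM8-22 challenge near maximal dose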
MrgX1 ag = human MrgX1 receptor agonism, primary screen | 310,000 compounds, 0.44% hits | MrgX1-HEK293 cells, Fluo-4 calcium fluorescence, agonist mode; active compounds read high | B-score at 10 µM;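 active means calcium response B-score plate-corrected fluorescence ratio at least 3 library SD, with starting fluorescence B-score inside 5 SD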
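Test system: HEK293 cells stably expressing human MrgX1 receptor; amount: 15,000 cells per well; doses: compound delivered in addition one of three; times: overnight plating before 1 h dye loading; detection: Fluo-4 NW calcium-flux fluorescence, kinetic read; read-out basis: B-scored fluorescence response ratio; controls: positive and negative controls per plate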
RGS4 act = potentiators or activators of RGS4 | HEK293 M3R/inducible RGS4, carbachol calcium flux Fluo4; active compounds read low | B-score at 10 µM | 310,000 compounds, 0.92% hits | AID 463111;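 active means B-score of the integrated calcium signal more than 4 SD below the library mean, with starting fluorescence not abnormally high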;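 further: negative B-score means reduced calcium response which marks RGS4 activation or potentiation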
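Material: Inducible-RGS4 HEK293 cells carrying M3 receptor; also added: carbachol at ECmax as muscarinic agonist stimulus; incubation: compound preincubation 20 min at room temperature before agonist; signal: Fluo4-AM (2 µM) calcium-flux fluorescence, kinetic read; measure: integrated calcium ratio converted to B score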
RGS4 block = human RGS4 inhibition; HEK293 M3R/RGS4 inducible, Fluo-4 calcium flux; active compounds read high; triggered by carbachol at its EC20; AID 463165; 310,000 compounds, 0.45% hits; B-score at 10 µM; P49798;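 active means B-score, a plate-corrected calcium signal, over three deviations above library mean, with baseline fluorescence within five deviations of library mean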;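 further: RGS4 expression induced by doxycycline in cells with stable M3 receptor; B-score is computed from the integrated fluorescence ratio over baseline after carbachol; higher B-score means a larger calcium signal and so more RGS4 inhibition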
Target sequence (P49798 whole entry, looked up): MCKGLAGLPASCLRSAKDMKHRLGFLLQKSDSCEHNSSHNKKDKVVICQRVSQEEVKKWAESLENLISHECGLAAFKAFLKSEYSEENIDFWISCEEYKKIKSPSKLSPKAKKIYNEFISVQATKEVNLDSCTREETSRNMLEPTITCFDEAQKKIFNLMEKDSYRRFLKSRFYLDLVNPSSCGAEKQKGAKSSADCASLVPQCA
MrgX1 antag conf = confirmation of human MrgX1 receptor antagonists. 2,300 compounds, 19% hits. shares compounds with MrgX1 antagonist. MrgX1-HEK293, BAM8-22 calcium flux, Fluo-4; active compounds read low. remaining BAM8-22 calcium response % of control (active compounds read low), % at 10 µM;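 active means remaining agonist calcium response no higher than 100% minus 3 SD of agonist-only control wells, with starting fluorescence near control levels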;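 further: agonist BAM8-22 given at a near maximal EC90 to ECmax level; peak minus minimum fluorescence divided by baseline after agonist addition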
HEK293 Ca flux = counter-screen for MrgX1 antagonists: effect in parental HEK293 cells; shares compounds with MrgX1 antagonist; fluorescence ratio F(max-min)/F0 at 10 µM; 4,000 compounds, 2% hits; Fluo-4 calcium fluorescence, FDSS;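 active means duplicate-averaged calcium fluorescence ratio at least three times the standard deviation of buffer wells, a nonspecific response in parental cells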
HEK293 Ca counter = MrgX1 allosteric activator counter-screen hit in parental HEK293 cells. shares compounds with MrgX1 antagonist. parental HEK293 calcium flux, Fluo-4 fluorescence ratio; active compounds read high. fluorescence ratio F(max-min)/F0 at 10 µM. 4,000 compounds, 0.4% hits. AID 624114;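 active means calcium fluorescence ratio, averaged over duplicates, at least 3 SD of the buffer-well ratio, meaning a nonspecific response in receptor-free cells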;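 further: untransfected parental HEK293 lacking MrgX1 used as counterscreen for MrgX1 allosteric activators; fluorescence change taken during the second addition on a kinetic imager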
HEK293 Ca cntr2 = counter-screen for MrgX1 activators: effect in parental HEK293 cells. 4,000 compounds, 8.7% hits. shares compounds with MrgX1 antagonist. Fluo-4 calcium fluorescence (FDSS); active compounds read high. fluorescence ratio F(max-min)/F0 at 10 µM;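 active means calcium fluorescence ratio at least three times the spread of buffer wells, meaning a non-specific response in parental cells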
* marks the source's active call; other numbers are inactive results; i = inactive; . = not tested or not shown.

SMILES	MrgX1 PAM	MrgX1 antagonist	MrgX1 ag	RGS4 act	RGS4 block	MrgX1 antag conf	HEK293 Ca flux	HEK293 Ca counter	HEK293 Ca cntr2
COc1ccc(/C(C)=N\O)cc1OC	i	i	i	i	i	.	.	.	.
C=C(C)COc1ccc(-c2[nH]ncc2-c2ccc(OC)cc2)c(O)c1	i	i	i	i	i	.	.	.	.
O=C(O)c1cccc(C(=O)O)c1Br	i	i	i	i	i	.	.	.	.
CC1=C(C(=O)Nc2ccccc2)C(c2ccco2)C(C#N)=C(SCc2ccccc2)N1 (centres undefined)	i	i	i	i	i	.	.	.	.
O=C(CSc1nnc(CN2CCCCCC2=O)n1-c1ccccn1)NCC(F)(F)F	i	-4.6*	i	i	i	i	i	i	i
CC(=O)C1=C(c2ccccc2)NC(=O)NC1c1ccccc1 (centres undefined)	i	i	i	i	i	.	.	.	.
CCCCCCCCCCOC(=O)Cn1c(COc2ccccc2OC)[n+](C)c2ccccc21	i	-11*	i	-8.4*	i	59%*	i	i	i
CN1CCN(S(=O)(=O)c2ccc(NC(=O)c3ccccc3F)cc2)CC1	i	i	i	i	i	.	.	.	.
Cc1ccc(-n2cc(S(=O)(=O)c3ccc(C)cc3)[nH]c2=O)cc1	i	-4.8*	i	i	i	i	i	i	i
O=C(c1ccccc1-c1ccccc1)N1CCCCC1	i	-5.2*	i	i	i	i	i	i	i
CC(=O)C1=C(C)OC(N)=C(C#N)C1c1cc([N+](=O)[O-])ccc1Cl (centres undefined)	i	i	i	i	i	.	.	.	.
CCOC(=O)c1c(NC(=O)CSc2nnc(-c3ccccc3)n2CC)sc(C(C)=O)c1C	i	i	i	i	i	.	.	.	.
Cc1c(C(=O)NCc2ccccn2)oc2ccccc12	i	i	i	i	i	.	.	.	.
CS(=O)(=O)c1ncc(Cl)c(C(=O)Nc2ccc(OC(F)F)cc2)n1	i	-4.9*	i	i	i	i	i	i	i
CCOC(=O)c1cnc2nc(C(F)(F)F)[nH]n2c1=O	i	-5.5*	i	i	i	i	i	i	i
COc1ccc(CCNC(=S)c2ccccc2)cc1OC	i	i	i	i	i	.	.	.	.
CCC(C)c1ccc(OCC(=O)O)cc1 (centres undefined)	i	-6.9*	i	i	i	i	i	i	i
O=C(Nc1ccc2nc(-c3ccco3)c(-c3ccco3)nc2c1)N1CCCCCC1	i	i	i	i	i	.	.	.	.
COc1ccccc1NC(=O)NCCN1C(=O)C2C3C=CC(C3)C2C1=O (centres undefined)	i	-7.6*	i	i	i	i	i	i	i
COc1cc(Nc2ncnc(N)n2)cc(OC)c1OC	i	i	i	i	i	.	.	.	.
C=CCC(O)(CCN1CCCCC1)c1ccccc1 (centres undefined)	i	i	i	i	i	.	.	.	.
Cc1c(C#N)c2ccccc2n1CC(=O)NCC1CCCO1 (centres undefined)	i	-5.1*	i	i	i	i	i	i	i
O=C(CSc1nc2scc(-c3ccccc3)c2c(=O)[nH]1)N1CCOCC1	i	-9.1*	i	i	i	i	i	i	i
O=c1cc(CSc2ccc(Cl)cc2)nc(N2CCCCC2)[nH]1	i	-7.1*	i	i	i	i	i	i	i
CC(C)NC(=O)c1sc2nc(-c3cccs3)cc(-c3cccs3)c2c1N	i	-9*	i	i	i	i	i	i	i
SMILES	MrgX1 PAM	MrgX1 antagonist	MrgX1 ag	RGS4 act	RGS4 block	MrgX1 antag conf	HEK293 Ca flux	HEK293 Ca counter	HEK293 Ca cntr2
Cc1ccccc1-c1nn(-c2ccc(F)cc2F)cc1CNCCCN(C)C	i	i	i	i	i	.	.	.	.
CCCCc1c(C(=O)O)cc(OC)cc1C(=O)O	i	i	i	i	i	.	.	.	.
CCOc1ccc(NC(=S)NC(=O)C2CCCC2)cc1	i	-5.4*	i	i	i	i	i	i	i
CCOc1ccccc1NC(=S)Nc1ccc(S(N)(=O)=O)cc1	i	i	i	i	i	.	.	.	.
CCSc1nc2sc3c(c2c(=O)n1CC)CC(C)(C)OC3	i	-7.1*	i	i	i	i	i	i	i
CCCc1cc(=O)oc2cc(C)cc(OCC(=O)N3CCC(C(N)=O)CC3)c12	i	-4.9*	i	i	i	i	i	i	i
Cc1nc(SCC(=O)Nc2ccc3c(c2)OCCO3)c2oc3ccccc3c2n1	i	-7.5*	i	i	i	i	i	i	i
C[C@H]1O[C@H](O[C@H]2[C@H](O[C@@H]3CC[C@@]4(C)C(CC[C@]5(C)C4CC=C4[C@@H]6CC(C)(C)CC[C@]6(C(=O)O[C@@H]6O[C@H](CO)[C@@H](O)[C@H](O)[C@H]6O)CC[C@]45C)C3(C)C)O[C@H](C(=O)O)[C@@H](O)[C@@H]2O)[C@@H](O)[C@@H](O)[C@@H]1O (some centres undefined)	i	i	i	.	.	.	.	.	.
Cc1ccc(C(CNS(=O)(=O)c2ccc(Cl)cc2)N2CCN(C)CC2)cc1 (centres undefined)	i	-5*	i	i	i	78%*	i	i	i
O=C1OCCC1Sc1nc2ccccc2c(=O)n1Cc1ccccc1 (centres undefined)	i	-6.1*	i	i	i	i	i	i	i
COc1ccc(-c2csc(NC(=O)c3cc(C)oc3C)n2)cc1OC	i	-4.9*	i	i	i	71%*	i	i	i
O=C(Nc1cc(S(=O)(=O)N2CCOCC2)ccc1N1CCOCC1)c1cnccn1	i	-4.8*	i	i	i	i	i	i	i
C=C1C(=O)O[C@H]2C[C@]3(C)C([C@@H](OC(=O)/C(C)=C/C)[C@H]12)[C@](C)(O)CC[C@H]3O (some centres undefined)	i	i	i	i	i	.	.	.	.
O=C(NCc1cccs1)c1cc2ccccc2o1	i	-7.5*	i	i	i	i	i	i	i
Cc1cc(-n2c(C)cc(C(=O)CN3C(=O)NC4(CCCC4)C3=O)c2C)no1	i	i	i	i	i	.	.	.	.

Source: PubChem
